Results: ChEMBL document CHEMBL4014346, “Lead Optimization Generates CYP11B1 Inhibitors of Pyridylmethyl Isoxazole Type with Improved Pharmacological Profile for the Treatment of Cushing's Disease” (J Med Chem, 2017)

How the values were obtained:
[1] = system: Salmonella typhimurium; assay: Mutagenicity in Salmonella typhimurium TA7001/7002/7003/7004/7005/7006 up to 100 uM by Ames 2 assay; assay type: toxicity; conditions: salmonella enterica subsp. enterica serovar typhimurium
How it was run: (§1)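 AMES II kit with Salmonella typhimurium TA98 and TA7001–TA7006, run with or without rat liver S9 fraction according to the kit instructions.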

[2] = molecular target: CYP3A4 (Homo sapiens, UniProt P08684); assay: Inhibition of recombinant human CYP3A4 expressed in baculovirus infected insect cell microsomes at 1 uM relative to control; assay type: ADME
Chain of CYP3A4 (P08684 whole entry): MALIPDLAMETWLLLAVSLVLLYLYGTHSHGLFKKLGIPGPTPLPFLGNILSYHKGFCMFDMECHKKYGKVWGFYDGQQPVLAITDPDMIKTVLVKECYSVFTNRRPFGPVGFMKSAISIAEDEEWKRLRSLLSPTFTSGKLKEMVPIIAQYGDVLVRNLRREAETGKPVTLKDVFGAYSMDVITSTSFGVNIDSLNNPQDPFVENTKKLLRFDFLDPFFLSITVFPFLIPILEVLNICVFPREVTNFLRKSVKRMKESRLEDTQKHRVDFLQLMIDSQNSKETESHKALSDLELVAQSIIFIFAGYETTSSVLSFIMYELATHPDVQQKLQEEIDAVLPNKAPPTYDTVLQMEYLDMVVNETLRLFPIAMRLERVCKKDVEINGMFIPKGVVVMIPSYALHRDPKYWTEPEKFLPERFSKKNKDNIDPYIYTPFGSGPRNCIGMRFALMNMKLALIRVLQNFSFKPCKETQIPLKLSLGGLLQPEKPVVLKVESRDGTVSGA
How it was run: (§2)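 Recombinant human CYP1A2, 2B6, 2C9, 2C19, 2D6 and 3A4 in baculovirus-infected insect-cell microsomes, assayed per kit instructions; test compound at 1 µM, percent inhibition.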

[3] = Aqueous solubility of the compound in 2% DMSO up to 24 hrs; assay type: physicochemical
[4] = molecular target: T1, Cytochrome P450 11B2, mitochondrial (Homo sapiens, UniProt P19099); assay: Inhibition of human CYP11B2 expressed in hamster V79MZ cells using [1,2-3H]-11-deoxycorticosterone as substrate after 6 hrs by HPLC analysis; assay type: ADME, cell-based
T1 sequence (P19099 whole entry): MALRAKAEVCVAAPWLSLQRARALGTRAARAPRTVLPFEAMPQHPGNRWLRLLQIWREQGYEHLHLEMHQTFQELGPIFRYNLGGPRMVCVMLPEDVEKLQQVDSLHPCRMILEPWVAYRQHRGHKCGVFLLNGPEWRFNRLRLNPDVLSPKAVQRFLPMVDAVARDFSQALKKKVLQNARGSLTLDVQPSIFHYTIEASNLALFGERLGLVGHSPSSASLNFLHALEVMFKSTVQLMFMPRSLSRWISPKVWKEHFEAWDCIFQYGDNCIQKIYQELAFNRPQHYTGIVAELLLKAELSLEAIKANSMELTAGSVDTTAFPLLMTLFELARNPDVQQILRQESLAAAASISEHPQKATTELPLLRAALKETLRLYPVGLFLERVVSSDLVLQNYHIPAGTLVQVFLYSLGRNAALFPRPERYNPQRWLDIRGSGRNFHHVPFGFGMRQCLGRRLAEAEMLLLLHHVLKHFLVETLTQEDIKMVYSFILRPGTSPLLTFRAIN
How it was run: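 V79MZ cells expressing recombinant human CYP11B1 or CYP11B2, or rat CYP11B1, incubated with [1,2-³H]-11-deoxycorticosterone (100 nM) and inhibitor over a range of concentrations; ketoconazole as reference.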

[5] = Half life in human liver S9 fractions at 1 uM in presence of NADPH/UDPGA by LC-MS/MS analysis; assay type: ADME
How it was run: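 Samples taken at 0, 5, 15 and 60 min, stopped with cold acetonitrile containing internal standard. Remaining parent measured by LC-MS/MS.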

[6] = molecular target: T2, CYP1A2 (Homo sapiens, UniProt P05177); assay: Inhibition of recombinant human CYP1A2 expressed in baculovirus infected insect cell microsomes at 1 uM relative to control; assay type: ADME; how it was run: as §2
T2 sequence (P05177 whole entry): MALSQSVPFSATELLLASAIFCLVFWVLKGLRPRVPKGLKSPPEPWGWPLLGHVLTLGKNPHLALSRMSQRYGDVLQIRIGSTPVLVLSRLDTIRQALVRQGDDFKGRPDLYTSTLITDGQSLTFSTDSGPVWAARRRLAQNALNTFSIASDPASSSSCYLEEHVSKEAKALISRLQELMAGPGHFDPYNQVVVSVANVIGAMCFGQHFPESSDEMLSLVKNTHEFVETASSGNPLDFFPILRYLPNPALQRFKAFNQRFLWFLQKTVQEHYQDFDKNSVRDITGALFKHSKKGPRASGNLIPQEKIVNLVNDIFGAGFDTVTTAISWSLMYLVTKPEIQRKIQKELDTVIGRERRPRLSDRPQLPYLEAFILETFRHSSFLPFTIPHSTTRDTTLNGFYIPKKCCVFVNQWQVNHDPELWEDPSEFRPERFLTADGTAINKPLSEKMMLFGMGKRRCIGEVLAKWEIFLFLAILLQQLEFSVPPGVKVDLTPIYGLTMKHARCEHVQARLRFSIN

[7] = Plasma concentration in Sprague-Dawley rat at 100 mg/kg, po administered as single dose after 4 hrs by HPLC-MS/MS analysis; assay type: ADME, organism-based
How it was run: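 One female Sprague-Dawley rat dosed orally with a suspension in 0.5% porcine gelatin/5% mannitol in water, under 2% isoflurane. Tail-vein blood in citrate; plasma precipitated with acetonitrile containing diphenhydramine internal standard and quantified by HPLC-MS/MS.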

[8] = molecular target: CYP2C19 (Homo sapiens, UniProt P33261); assay: Inhibition of recombinant human CYP2C19 expressed in baculovirus infected insect cell microsomes at 1 uM relative to control; assay type: ADME; how it was run: as §2
Chain of CYP2C19 (P33261 whole entry): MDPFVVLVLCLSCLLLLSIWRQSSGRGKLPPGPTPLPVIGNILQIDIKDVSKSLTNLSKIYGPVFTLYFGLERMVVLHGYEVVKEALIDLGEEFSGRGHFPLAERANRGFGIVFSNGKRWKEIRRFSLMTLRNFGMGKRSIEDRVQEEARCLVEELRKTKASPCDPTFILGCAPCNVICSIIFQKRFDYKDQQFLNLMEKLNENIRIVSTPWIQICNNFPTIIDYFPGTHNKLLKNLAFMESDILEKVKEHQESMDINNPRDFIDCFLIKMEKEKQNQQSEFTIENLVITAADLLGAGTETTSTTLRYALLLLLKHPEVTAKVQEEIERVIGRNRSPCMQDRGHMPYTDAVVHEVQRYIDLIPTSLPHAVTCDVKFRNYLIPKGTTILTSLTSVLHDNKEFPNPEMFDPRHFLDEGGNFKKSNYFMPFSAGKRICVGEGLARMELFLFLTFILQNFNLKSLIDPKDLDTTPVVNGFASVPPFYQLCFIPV

[9] = Cytotoxicity against HEK293 cells assessed as reduction in cell viability after 66 hrs by MTT assay; assay type: cell-based; conditions: human
How it was run: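 HEK293 cells seeded at 2x10⁵ per well; 4 h later, compound added at 100–6.25 µM in quadruplicate in 1% DMSO. MTT read-out at 570 nm after 66 h against vehicle control; IC20 derived by curve fitting.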

[10] = molecular target: T3, CYP17A1 (Homo sapiens, UniProt P05093); assay: Inhibition of human CYP17A1 expressed in Escherichia coli membranes at 2 uM using [3H]-progesterone as substrate after 30 mins in presence of NADPH by HPLC analysis relative to control; assay type: ADME, cell membranes; conditions: Escherichia coli membranes expressing human CYP17A1, probe [3H]-progesterone
T3 sequence (P05093 whole entry): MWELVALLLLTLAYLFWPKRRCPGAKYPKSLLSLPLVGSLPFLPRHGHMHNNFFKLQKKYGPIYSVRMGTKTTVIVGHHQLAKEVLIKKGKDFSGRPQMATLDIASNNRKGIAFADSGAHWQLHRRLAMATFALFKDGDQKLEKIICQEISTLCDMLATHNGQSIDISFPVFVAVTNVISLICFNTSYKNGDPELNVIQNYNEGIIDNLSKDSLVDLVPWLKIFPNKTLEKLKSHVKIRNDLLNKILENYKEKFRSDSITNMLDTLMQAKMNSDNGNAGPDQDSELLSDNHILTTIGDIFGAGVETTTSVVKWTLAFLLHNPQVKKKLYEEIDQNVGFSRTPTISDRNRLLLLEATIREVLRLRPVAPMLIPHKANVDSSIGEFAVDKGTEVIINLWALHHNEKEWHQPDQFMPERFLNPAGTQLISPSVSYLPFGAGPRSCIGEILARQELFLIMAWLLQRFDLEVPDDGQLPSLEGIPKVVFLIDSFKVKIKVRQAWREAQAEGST
How it was run: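 Human CYP17A1 expressed in E. coli; [³H]-progesterone (25 µM) as substrate with NADPH cofactor; test compounds at 2 µM; abiraterone and ketoconazole as references.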

[11] = molecular target: CYP2D6 (Homo sapiens, UniProt P10635); assay: Inhibition of recombinant human CYP2D6 expressed in baculovirus infected insect cell microsomes at 1 uM relative to control; assay type: ADME; how it was run: as §2
Chain of CYP2D6 (P10635 whole entry): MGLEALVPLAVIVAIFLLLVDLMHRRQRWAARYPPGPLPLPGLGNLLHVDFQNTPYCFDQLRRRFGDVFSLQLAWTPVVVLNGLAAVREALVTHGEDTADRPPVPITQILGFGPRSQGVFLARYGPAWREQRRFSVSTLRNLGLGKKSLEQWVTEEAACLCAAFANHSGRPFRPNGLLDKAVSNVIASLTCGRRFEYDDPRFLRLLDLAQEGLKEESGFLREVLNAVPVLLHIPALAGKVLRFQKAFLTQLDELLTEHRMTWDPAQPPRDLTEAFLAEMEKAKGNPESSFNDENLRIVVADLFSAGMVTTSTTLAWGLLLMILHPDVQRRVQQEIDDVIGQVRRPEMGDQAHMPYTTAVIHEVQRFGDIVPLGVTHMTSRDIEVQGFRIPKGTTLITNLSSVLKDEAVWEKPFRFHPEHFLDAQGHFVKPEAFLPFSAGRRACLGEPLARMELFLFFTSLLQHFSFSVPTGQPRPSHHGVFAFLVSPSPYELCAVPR

[12] = system: Salmonella typhimurium; assay: Mutagenicity in Salmonella typhimurium TA7001/7002/7003/7004/7005/7006 up to 100 uM in presence of rat liver S9 fraction by Ames 2 assay; assay type: toxicity; conditions: salmonella enterica subsp. enterica serovar typhimurium; how it was run: as §1

| inhibition at 1 µM [2] [%] | solubility at 24 h [3] [µM] | IC50 [4] [µM] | half-life at 1 µM [5] [h] | inhibition at 1 µM [6] [%] | concentration at 4 h [7] [µM] | inhibition at 1 µM [8] [%] | inhibition at 0.5 h, 2 µM [10] [%] | inhibition at 1 µM [11] [%] | Structure (SMILES) | Activity [1] | IC20 at 66 h [9] [µM] | Activity [12] |
| --- | --- | --- | --- | --- | --- | --- | --- | --- | --- | --- | --- | --- |
| 61 | > 200 | 0.082 | 2.42 | 54 | 0.3 | 8 | ≤ 9 | 0 | Cc1cncc(Cc2cc(-c3ccccc3)no2)c1 | Non-Toxic | 28 | Non-Toxic |
| 33 | > 200 | 0.027 | 2.08 | 23 | 106 | 17 | ≤ 9 | 8 | COc1cncc(Cc2cc(-c3ccccc3)no2)c1 | Non-Toxic | 42 | Non-Toxic |
